Assay results published in ChEMBL document CHEMBL4390653, “Potential anti-herpes and cytotoxic action of novel semisynthetic digitoxigenin-derivatives” (Eur J Med Chem, 2019).

Columns and labels:
Human alphaherpesvirus 1 [1] = assay: Potency index, ratio of IC50 for acyclovir to IC50 for test compound for antiviral activity against acyclovir-sensitive Herpes simplex virus 1 KOS infected in African green monkey Vero cells assessed as inhibition of viral replication after 48 hrs by naphthol blue-black staining-based plaque reduction assay; type: functional, strain KOS
[2] = Cytotoxicity against African green monkey Vero cells assessed as reduction in cell viability after 48 hrs by SRB assay; type: cell-based; details: chlorocebus sabaeus
How it was run: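 Vero cells in MEM with 10% FBS, seeded at 2.5 × 10^4 cells/well. Exposed to a range of concentrations for 48 h at 37 °C, 5% CO2, then sulforhodamine B total-protein staining. CC50 is the concentration reducing viability by 50% versus untreated controls, from nonlinear regression; mean ± SD of three independent experiments.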

Human alphaherpesvirus 1 [3] = assay: (§1) Antiviral activity against acyclovir-sensitive Herpes simplex virus 1 KOS infected in African green monkey Vero cells assessed as inhibition of viral replication after 48 hrs by naphthol blue-black staining-based plaque reduction assay; type: functional, organism-based; details: Human alphaherpesvirus 1, strain KOS
How it was run: (§2)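 Vero cells in MEM with 10% FBS, 37 °C, 5% CO2. Confluent monolayers (2.5 × 10^5 cells/well) infected with about 100 PFU for 1 h at 37 °C. Non-cytotoxic concentrations were added after infection. Cells were then PBS-washed and overlaid with MEM plus 1.5% carboxymethylcellulose, with or without compound, for 48 h. Fixed, naphthol blue-black stained, plaques counted under a stereomicroscope. IC50 versus untreated controls by nonlinear regression; mean of three independent experiments.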

[4] = as §1, with “Selectivity index, ratio of Cytotoxicity against African green monkey Vero cells assessed as reduction in cell viability after 48 hrs by SRB assay to Antiviral” for “Antiviral”; type: toxicity; details: Vero cells infected with HSV-1 KOS, read-out: Ratio CC50/IC50
How it was run: (§3)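 Selectivity index = CC50 in Vero cells (SRB, 48 h) divided by plaque-reduction IC50 for the same virus strain.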

Human alphaherpesvirus 1 [5] = assay: (§4) Antiviral activity against acyclovir-resistant Herpes simplex virus 1 29-R infected in African green monkey Vero cells assessed as inhibition of viral replication after 48 hrs by naphthol blue-black staining-based plaque reduction assay; type: functional, organism-based; details: Human alphaherpesvirus 1, 29-R, Vero, 48 h; read-out: IC50; how it was run: as §2
[6] = as §4, with “Selectivity index, ratio of Cytotoxicity against African green monkey Vero cells assessed as reduction in cell viability after 48 hrs by SRB assay to Antiviral” for “Antiviral”; type: toxicity; details: Vero cells infected with HSV-1 29-R, read-out: Ratio CC50/IC50; how it was run: as §3
Human alphaherpesvirus 2 [7] = assay: (§5) Antiviral activity against Herpes simplex virus 2-333 infected in African green monkey Vero cells assessed as inhibition of viral replication after 48 hrs by naphthol blue-black staining-based plaque reduction assay; type: functional, organism-based; details: Human alphaherpesvirus 2, 333, Vero; how it was run: as §2
[8] = as §5, with “Selectivity index, ratio of Cytotoxicity against African green monkey Vero cells assessed as reduction in cell viability after 48 hrs by SRB assay to Antiviral” for “Antiviral”; type: toxicity; details: Vero cells infected with HSV-2 333, read-out: Ratio CC50/IC50; how it was run: as §3
Human alphaherpesvirus 2 [9] = assay: Potency index, ratio of IC50 for acyclovir to IC50 for test compound for antiviral activity against Herpes simplex virus 2-333 infected in African green monkey Vero cells assessed as inhibition of viral replication after 48 hrs by naphthol blue-black staining-based plaque reduction assay; type: functional
A549 = assay: Cytotoxicity against human A549 cells assessed as inhibition of cell viability after 48 hrs by SRB assay; type: functional, cell-based; details: A549, 48 h
HCT-8 = assay: Cytotoxicity against human HCT8 cells assessed as inhibition of cell viability after 48 hrs by SRB assay; type: functional, cell-based; details: HCT-8, 48 h
How it was run: (§6)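 Cells seeded at 2.5 × 10^4 per well and exposed to a concentration range for 48 h, then SRB total-protein stain. PC3 grown in phenol-red-free DMEM with 1% glutamine; LNCaP in phenol-red-free RPMI 1640 with glutamine and non-essential amino acids. HCT-8 and H460 in RPMI 1640. MRC-5 (plus glutamine and non-essential amino acids) and primary gingival fibroblasts in DMEM. All media had 10% FBS, 37 °C, 5% CO2. Paclitaxel was the reference. IC50 versus untreated controls by nonlinear regression, three independent experiments.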

LNCaP = assay: Cytotoxicity against human LNCAP cells assessed as inhibition of cell viability after 48 hrs by SRB assay; type: functional, cell-based; how it was run: as §6
PC-3 = assay: Cytotoxicity against human PC3 cells assessed as inhibition of cell viability after 48 hrs by SRB assay; type: functional, cell-based; details: PC-3, 48 h; how it was run: as §6
NCI-H460 = assay: Cytotoxicity against human H460 cells assessed as inhibition of cell viability after 48 hrs by SRB assay; type: functional, cell-based; details: NCI-H460, 48 h; how it was run: as §6
MRC5 = assay: Cytotoxicity against human MRC5 cells assessed as inhibition of cell viability after 48 hrs by SRB assay; type: cell-based; details: MRC5, 48 h; how it was run: as §6
[10] = Cytotoxicity against human HGF cells assessed as inhibition of cell viability after 48 hrs by SRB assay; type: cell-based; how it was run: as §6
[11] = Inhibition of porcine cortex Na+/K+-ATPase alpha1/2/3 subunit using ATP as substrate preincubated for 30 mins followed by substrate addition and measured after 30 mins by malachite green reagent-based assay; parameters: species or system Sus scrofa

Compound | Ratio IC50 (Human alphaherpesvirus 1 [1]) | CC50 at 48 h [2] [µM] | IC50 (Human alphaherpesvirus 1 [3]) [nM] | selectivity ratio at 48 h [4] | IC50 (Human alphaherpesvirus 1 [5]) [nM] | selectivity ratio at 48 h [6] | IC50 (Human alphaherpesvirus 2 [7]) [nM] | selectivity ratio at 48 h [8] | Ratio IC50 (Human alphaherpesvirus 2 [9]) | IC50 (A549) [nM] | IC50 (HCT-8) [nM] | IC50 (LNCaP) [nM] | IC50 (PC-3) [nM] | IC50 (NCI-H460) [nM] | IC50 (MRC5) [nM] | IC50 [10] [nM] | IC50 [11] [nM]
C[C@]12CC[C@H](NC(=O)CNCCO)C[C@H]1CC[C@@H]1[C@@H]2CC[C@]2(C)[C@@H](C3=CC(=O)OC3)CC[C@]12O | 6 | > 300 | 230 | > 1300 | 180 | > 1670 | 270 | > 1110 | 12 | 190 | 90 | 130 | 180 | 70 | 130 | 660 | 1990
C[C@@H](O)[C@H](O)[C@@H](O)CCN[C@H]1CC[C@@]2(C)[C@H](CC[C@@H]3[C@@H]2CC[C@]2(C)[C@@H](C4=CC(=O)OC4)CC[C@]32O)C1 | – | > 300 | 1460 | > 206 | 3230 | > 92.9 | 1270 | > 236 | – | 680 | 1250 | 2460 | 1220 | 370 | 550 | 2550 | 2040
C[C@]12CC[C@H](NC(=O)CNc3ccc(C#N)cc3)C[C@H]1CC[C@@H]1[C@@H]2CC[C@]2(C)[C@@H](C3=CC(=O)OC3)CC[C@]12O | – | > 300 | 600 | > 500 | 420 | > 714 | 1000 | > 300 | – | 540 | 1250 | 2080 | 910 | 250 | 1060 | 2090 | 4160
C[C@]12CC[C@H](NC(=O)CO)C[C@H]1CC[C@@H]1[C@@H]2CC[C@]2(C)[C@@H](C3=CC(=O)OC3)CC[C@]12O | 6 | > 300 | 240 | > 1250 | 190 | > 1580 | 300 | > 1000 | 11 | – | 690 | 810 | 420 | 260 | 250 | 1670 | 843
